The list is not random: actives were taken first. Their share in the collection is about 0.98%.
Statin myotox sup: suppressors of simvastatin-induced myotoxicity in C2C12 myotubes; ATP luminescence, 48 h; scaled: DMSO 0, geranylgeraniol control 100; rescue of ATP level, % at 7.49 µM; 0.78% of 330,000 active;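 active = mean ATP rescue above about 67%, or every replicate alone reaching that limit, limit read from the data, passing the limit was not always enough; inconclusive = no clear call, values can overlap the other calls; inactive = mean under the limit and some replicate under it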;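 also: myotubes were challenged with 10 µM simvastatin during compound exposure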
Rtt109 Vps75: blocks Candida albicans Rtt109/Vps75 acetyltransferase activity; Q5AAJ8; purified Rtt109/Vps75, ThioGlo CoA-SH fluorescence, 4 h; inhibition, % at 34.9 µM; 0.16% of 330,000 active;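 active = inhibition of at least 50% in every replicate; inconclusive = best replicate reaches 50% inhibition but some replicates fall short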
Target sequence (Q5AAJ8 whole entry, looked up): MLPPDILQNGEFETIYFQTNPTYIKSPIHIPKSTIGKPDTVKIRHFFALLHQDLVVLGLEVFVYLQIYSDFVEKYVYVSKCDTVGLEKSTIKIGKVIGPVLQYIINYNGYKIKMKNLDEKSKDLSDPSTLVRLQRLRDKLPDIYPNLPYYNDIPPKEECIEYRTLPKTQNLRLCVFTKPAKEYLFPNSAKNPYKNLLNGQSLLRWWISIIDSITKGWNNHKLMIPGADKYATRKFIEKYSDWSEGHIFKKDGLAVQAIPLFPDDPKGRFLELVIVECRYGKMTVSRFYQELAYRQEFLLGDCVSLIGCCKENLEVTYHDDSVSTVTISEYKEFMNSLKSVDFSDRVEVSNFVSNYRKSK
ERAP1 inh: ERAP1 (human) enzyme inhibition; Q9NZ08; recombinant ERAP1, Leu-AMC fluorescence, 60 min; inhibition, % at 10.7 µM; 0.15% of 340,000 active;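 active = mean replicate inhibition of at least 30%, or all replicates individually reaching that 30% level; inactive = mean below 30% and not every replicate reaching it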;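 also: 0% = neutral control wells and 100% = L-leucinethiol positive control wells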
S100A4 inh HTS: inhibitors of human S100A4 binding to myosin IIA peptide; S100A4/TAMRA-MyoIIA peptide fluorescence polarization; inhibition, % at 10.7 µM; 0.14% of 360,000 active; AID 652163;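 active = mean inhibition of at least 70% across replicates, with every replicate also reaching that level; inconclusive = mean inhibition reaches 70% but some replicates fall short; inactive = mean inhibition below 70%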
Target sequence (P26447 whole entry, looked up): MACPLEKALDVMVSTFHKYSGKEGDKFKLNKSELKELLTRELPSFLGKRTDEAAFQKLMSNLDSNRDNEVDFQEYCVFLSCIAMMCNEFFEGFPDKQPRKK
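Assay system: human S100A4 monomer with TAMRA-labelled myosin IIA peptide / Buffer or medium: Calcium-containing HEPES buffer, pH 7.2 / Reagent: TAMRA-labelled myosin IIA heavy-chain peptide probe, 5 nM / Compound: one dose per compound / Timing: polarization read 5 min after assay mix addition, stable 5–60 min / Benchmarks: neutral control DMSO, positive control TFP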
PGC1a acetyl inh: PGC1a acetylation modulation, inhibitor mode; U2OS PGC1a acetylation, AlphaScreen anti-acetyl-lysine; with virally co-expressed GCN5 acetyltransferase; inhibition, % at 15.6 µM; 0.17% of 350,000 active; AID 651687;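 active = every replicate shows inhibition of at least 40%; inconclusive = mean inhibition at least 40% but some replicate below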;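 also: 0% = neutral control wells and 100% = positive control wells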
An asterisk follows results filed as active; ? = inconclusive; / = not tested or not shown; ! = not active in a repeat.

SMILES	Statin myotox sup	Rtt109 Vps75	ERAP1 inh	S100A4 inh HTS	PGC1a acetyl inh
CCOC(=O)C1CCN(S(=O)(=O)c2ccc3c(c2)CC(=O)N3C)CC1	-2.8	14.4	100.7*	3.0	-1.5
COc1ccc(NC(=O)Nc2ccc3c(c2)C(=O)N([C@@H](C)CO)C[C@H](C)[C@@H](CN(C)S(C)(=O)=O)O3)cc1	-5.7	/	1.8	16.7	14.2
C=CCOc1ccc(/C=C2\SC(=S)N(C(C(=O)O)c3ccccc3)C2=O)cc1 (stereo not drawn)	/	37.6	33.9*	-17.2	1.1
O=C(C[C@@H]1CC[C@@H]2[C@H](COC[C@H](O)CN2C(=O)c2cccnc2)O1)NCc1ccc(Cl)cc1	8.3	/	-5.7	94.1*	-2.3
COCC(=O)Nc1ccc2c(c1)OC[C@@H](C)N(Cc1cccnc1)C[C@@H](C)[C@@H](OC)CN(C)C2=O	12.5	/	/	11.2	13.4
C[C@H](CO)N1C[C@H](C)[C@@H](CN(C)C(=O)C2CCC2)Oc2ncc(C3=CCCC3)cc2C1=O	2.4	/	-1.3	10.1	-6.3
CCOC(=O)C1=C(C)N=c2sc(=Cc3cc(Cl)c(OCC(=O)O)c(Cl)c3)c(=O)n2C1c1cccc(OC)c1 (stereo not drawn)	5.6	/	-53.4	-7.1	/
Cc1noc(C)c1NC(=O)N(C)C[C@H]1Oc2ccc(NS(=O)(=O)c3c(C)noc3C)cc2CC(=O)N([C@@H](C)CO)C[C@@H]1C	-26.3	/	-1.2	25.8	1.6
O=C(N/N=C/c1ccc[nH]1)c1ccc(COc2cccc3cccnc23)cc1	-105.2	-11.5	1.8	0.0	-6.0
[O-][n+]1onc2c1CCc1nnccc1-2	84.2*	-2.5	/	/	4.0
Cc1ccc(NC(=O)COC(=O)c2nn(-c3ccc(Cl)cc3)cc2O)cc1	-6.2	-2.6	-0.4	-11.7	-7.2
N#C[C@@H]1[C@H](c2ccccc2-c2cccc(F)c2)[C@@H](CO)N1C(=O)C1CC1	/	/	-1.9	77.4*	-14.2
Cn1c(=O)c(=O)n(C)c2cc(N3CCOCC3)c(NS(=O)(=O)c3ccc(F)c(Cl)c3)cc21	/	3.3	-1.7	13.7	/
CCCCCCCCOc1ccc(C(=O)O)cc1	-10.9	24.8	-0.6	-1.9	-19.4
CC1(C)OC(=O)N(c2ccccc2)C12C=Cc1cc(Br)ccc1O2 (stereo not drawn)	-5.3	53.4*	/	/	-16.7
COc1ccc(S(=O)(=O)N(C)C[C@H]2Oc3ccc(NS(=O)(=O)c4ccc(F)cc4)cc3C(=O)N([C@@H](C)CO)C[C@@H]2C)cc1	-4.5	/	-1.7	6.0	16.8
Cc1ccc(C(=O)Nc2c(C(=O)N3CCOCC3)cnn2-c2ccccc2)cc1	110.6*	10.5	/	/	-13.0
Cc1nc(C)c(C(=O)C2=C(O)C(=O)N(CCCn3ccnc3)C2c2ccc(Cl)cc2)s1 (stereo not drawn)	127.9*	10.9	/	/	13.8
C[C@H]1CN([C@@H](C)CO)C(=O)c2cccc(NC(=O)Nc3cccc4ccccc34)c2O[C@H]1CN(C)Cc1ccc(Oc2ccccc2)cc1	42.4	/	0.6	7.1	-2.3
CCN(CC)CCCNc1ccc2ncn3c4ccc(O)cc4c(=O)c1c23	/	8.4	32.9*	7.3	/
COc1ccc(NC(=O)N(C)C[C@@H]2Oc3c(NS(=O)(=O)c4cn(C)cn4)cccc3C(=O)N([C@@H](C)CO)C[C@H]2C)cc1	/	/	3.2	5.3	0.9
CCN(CC)c1ccc(NC2=C(Cl)C(=O)c3ccccc3C2=O)cc1	/	9.0	/	/	68.0*
C[C@@H]1CN([C@H](C)CO)C(=O)c2cc(NS(=O)(=O)c3ccc(Cl)cc3)ccc2O[C@@H]1CN(C)C(=O)Nc1ccccc1	82.3*	/	1.9	1.6	16.7
O=C(Nc1cccc(Cl)c1)N[C@H]1CC[C@H](CCNC(=O)C2CCCC2)O[C@@H]1CO	1.0	/	3.6	1.2	-2.2
O=C(Nc1ccc(F)cc1F)N1CCCC(c2nc(-c3ccc(F)cc3)no2)C1 (stereo not drawn)	/	64.1*	-2.1	-0.6	/
SMILES	Statin myotox sup	Rtt109 Vps75	ERAP1 inh	S100A4 inh HTS	PGC1a acetyl inh
CCCCCCCCCCCCCCCC[n+]1cccc(C(=O)N(CC)CC)c1	-99.3	74.0*!	68.3*	-2.7	-18.5
Cc1ccc(C(=O)NCC2(c3ccccc3)CCCC2)cc1	121.0*	0.1	/	/	-18.7
COC(=O)C1=C(C)N(Cc2ccccc2)C(=NCc2ccccc2)N[C@H]1c1cccc(F)c1	-29.7	13.6	53.3*	3.0	/
Cc1ccc(S(=O)(=O)Nc2ccc3c(c2)CC(=O)N([C@H](C)CO)C[C@@H](C)[C@H](CN(C)Cc2ccc4c(c2)OCO4)O3)cc1	37.1	/	-0.7	-5.7	-1.6
COc1ccc(CCNC2CCN(C)CC2)cc1OC	111.6*	-10.9	/	/	2.7
CCN(CC)CCCN=C1N[C@@H](c2cccc(C(F)(F)F)c2)C(C(=O)OC)=C(C)N1CC	-19.5	8.5	61.3*	3.4	-10.0
O=C(/C=C/c1ccccc1Cl)NCc1ccccc1	144.8*	12.2	/	/	6.4
Cc1cc(N)c(NC2=CC(=O)CC(C)(C)C2)cc1C	137.8*	3.1	/	/	-1.8
Cn1ccnc1SCC(=O)c1c[nH]c2ccccc12	-3.3	-3.4	-5.1	-5.6	3.6
COc1cc(-c2nnc(SCC#CCO)o2)cc(OC)c1OC	114.4*	-6.4	0.8	-1.8	-9.7
COc1ccc(C2C3=C(CCCC3=O)N(CC(=O)O)C3=C2C(=O)CCC3)cc1Cl	10.4	10.6	30.9*	-3.7	5.7
Cc1cccn2c(=O)c(C=O)c(N3CCCCCC3)nc12	101.3*	1.0	/	/	6.2
Cc1ccc(CCNC(=O)c2cc(-c3ccncc3)nc3ccc(S(=O)(=O)N4CCOCC4)cc23)cc1	-32.9	29.0	0.5	148.5*	7.3
Cc1noc(C)c1NC(=O)N(C)C[C@@H]1Oc2c(NC(=O)c3cnccn3)cccc2C(=O)N([C@@H](C)CO)C[C@H]1C	-3.3	/	-0.1	-11.4	-5.6
Cc1ccccc1-c1cnc2c(c1)C(=O)N([C@@H](C)CO)C[C@H](C)[C@H](CN(C)C(=O)c1ccc(F)cc1)O2	11.7	/	2.2	-1.8	1.8
CN(C)CCNc1ccc2nnn3c4ccc(O)cc4c(=O)c1c23	/	1.5	1.4	1.1	/
Cc1nc2cc(C(=O)O)ccc2n1-c1ccccc1	/	-8.0	4.6	-6.8	-3.0
CCOC(=O)c1ccc(NC(=O)N2CCCCCC2)cc1	-5.3	6.4	-2.8	12.0	/
C[C@@H]1CCCCO[C@@H](CN(C)Cc2ccc(C(=O)O)cc2)[C@H](C)CN([C@H](C)CO)C(=O)c2cc(NS(=O)(=O)c3ccc(Cl)cc3)ccc2O1	/	/	-9.0	-6.4	4.9
CC(=O)c1cccc(NC(=O)C(C)OC(=O)CCCN=C2NS(=O)(=O)c3ccccc32)c1 (stereo not drawn)	/	-30.0	-1.9	-8.8	/
COC(=O)C1=C(C)N(Cc2ccccc2)C(=NCc2ccccc2)N[C@H]1c1ccccc1	-26.8	24.8	0.7	6.4	-1.6
CCc1ccccc1NC(=O)C1CCN(C(=O)c2ccc([N+](=O)[O-])cc2)CC1	11.3	57.6*	2.6	0.4	-3.3
CCCNC(=O)N1C[C@H]2[C@@H](c3ccccc31)[C@H](CO)N2C(=O)NCCC	6.5	/	1.8	-2.0	2.8
C[C@@H]1CCCCO[C@H](CN(C)C(=O)Cc2ccccc2)[C@H](C)CN([C@H](C)CO)C(=O)c2cc(NC(=O)c3ccncc3)ccc2O1	/	/	-2.5	19.1	8.4

Bioassay records deposited in PubChem BioAssay by Broad Institute.
